In ChEMBL document CHEMBL3784931, “Synthesis and evaluation of novel angiotensin II receptor 1 antagonists as anti-hypertension drugs” (Bioorg Med Chem, 2016):
Activity calls are given as the source filed them. No cut-off for these calls is given here.

Legend:
Rattus norvegicus = test: Antihypertensive activity in spontaneous hypertensive rat model assessed as reduction in mean blood pressure at 10 mg/kg, po administered for 2 hrs; type: functional, organism-based
Outline: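 Male SHRs were randomized, n = 6 per group. Compound was suspended in DMSO/oleic acid (1:4) and given by oral gavage; vehicle controls got the same volume of solvent. SBP and DBP were recorded in conscious animals by noninvasive tail-artery manometry. MBP = (SBP − DBP)/3 + DBP. Data are mean ± SEM, with p < 0.05 taken as significant.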

[1] = molecular target: T1, Type-1 angiotensin II receptor A (Rattus norvegicus, UniProt P25095); test: Displacement of [125I]-Ang II from Angiotensin 2 type-1A receptor in rat vascular smooth muscle cells after 150 mins by gamma counting method
T1 sequence (P25095 whole entry): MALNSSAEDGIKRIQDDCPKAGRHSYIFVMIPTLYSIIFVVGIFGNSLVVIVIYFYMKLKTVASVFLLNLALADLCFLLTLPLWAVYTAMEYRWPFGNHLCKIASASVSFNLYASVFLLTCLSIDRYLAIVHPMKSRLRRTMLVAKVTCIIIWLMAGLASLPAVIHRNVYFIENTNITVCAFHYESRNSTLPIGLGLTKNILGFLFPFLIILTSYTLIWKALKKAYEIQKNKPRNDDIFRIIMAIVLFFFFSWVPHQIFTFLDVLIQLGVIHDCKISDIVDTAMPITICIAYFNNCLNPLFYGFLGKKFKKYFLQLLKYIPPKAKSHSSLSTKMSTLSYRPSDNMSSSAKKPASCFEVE
Outline: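 Rat vascular smooth muscle cells (passages 3–6) were seeded at 10⁶ cells/well and grown at 37 °C in 5% CO₂. Nonspecific binding was taken with 1 µM Ang II. Cells were washed three times, lysed 10 min in 0.1 M NaOH, and bound radioactivity was gamma counted.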

SMILES	Activity (Rattus norvegicus)	IC50 [1] [nM]	Ki [1] [nM]
CCCCc1nc(Cl)c(CO)n1Cc1ccc(-c2ccccc2-c2nnn[nH]2)cc1	Active	–	–
CCCCc1nc(Cl)c(C=O)n1Cc1ccc(-c2ccccc2-c2noc(=O)[nH]2)cc1	–	4.32	3.13
